Measured values: ChEMBL document CHEMBL1629439, “High-throughput identification of antibacterials against methicillin-resistant Staphylococcus aureus (MRSA) and the transglycosylase” (Bioorg Med Chem, 2010)
≈ marks a conversion by molar mass, not a printed value.

Key:
[1] = Inhibition of transglycosylase assessed as inhibition of NBD- labelled lipid II polymerization at 100 uM
In short: (§1)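 100 µM NBD-labelled lipid II incubated 30 min with full-length PBP (EC, SA or Mtb) and 10 ng/µl N-acetylmuramidase in 50 mM Tris-HCl pH 8.0, 10 mM MgCl2, 0.1% Triton X-100, 10% DMSO, 15% MeOH. Supernatant run on anion-exchange HPLC with 20 mM–0.5 M ammonium acetate gradient. Inhibition calculated from substrate peak-area percentage. IC50 determined. S. aureus strains share one SA enzyme.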

[2] = Displacement of fluorescein-labeled moenomycin from transglycosylase at 100 uM after 30 mins by fluorescence anisotropy binding assay
[3] = tested on: Stenotrophomonas maltophilia; experiment: Antimicrobial activity against Stenotrophomonas maltophilia ATCC 13637 after 18 to 24 hrs by alamar blue assay; assay type: functional; conditions: Stenotrophomonas maltophilia, ATCC 13637; read-out: MIC
In short: (§2)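 Broth microdilution per NCCLS in Mueller-Hinton broth, 8-point twofold dilutions, 384-well format. Exponential-phase cells at 5 × 10^5 cells/ml incubated with compound 18–24 h at 37 °C, then 20% Alamar blue added and fluorescence read. MIC90 taken as the lowest concentration preventing at least 90% bacterial growth.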

Staphylococcus aureus [4] = experiment: Antimicrobial activity against methicillin-resistant Staphylococcus aureus isolate NTUH4722 after 18 to 24 hrs by alamar blue assay; assay type: functional
In short: (§3)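 Broth microdilution per NCCLS standard, Mueller-Hinton broth, 8-point twofold dilutions; exponentially growing cells at 5 10^5 cells/ml with compound, 18–24 h at 37 C; 20% Alamar blue added, fluorescence read; MIC90 taken as lowest concentration preventing at least 90% growth.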

Acinetobacter baumannii = experiment: Antimicrobial activity against Acinetobacter baumannii ATCC 49139 after 18 to 24 hrs by alamar blue assay; assay type: functional; conditions: Acinetobacter baumannii, ATCC 49139; read-out: MIC; in short: as §2
[5] = tested on: Mycolicibacterium smegmatis; experiment: Antimicrobial activity against Mycobacterium smegmatis BCRC 11565 after 18 to 24 hrs by alamar blue assay; assay type: functional; conditions: Mycolicibacterium smegmatis, BCRC 11565; read-out: MIC; in short: as §2
Serratia marcescens = experiment: Antimicrobial activity against Serratia marcescens ATCC 14756 after 18 to 24 hrs by alamar blue assay; assay type: functional; conditions: Serratia marcescens, ATCC 14756; read-out: MIC; in short: as §2
Staphylococcus aureus [6] = experiment: Antimicrobial activity against Staphylococcus aureus ATCC 29213 after 18 to 24 hrs by alamar blue assay
Pseudomonas aeruginosa = experiment: Antimicrobial activity against Pseudomonas aeruginosa ATCC 25619 after 18 to 24 hrs by alamar blue assay; assay type: functional; conditions: Pseudomonas aeruginosa, ATCC 25619; read-out: MIC; in short: as §2
Staphylococcus aureus [7] = experiment: Antimicrobial activity against methicillin-resistant Staphylococcus aureus ATCC 33592 after 18 to 24 hrs by alamar blue assay; assay type: functional; conditions: Staphylococcus aureus, ATCC 33592; read-out: MIC; in short: as §3
Staphylococcus aureus [8] = experiment: Antimicrobial activity against oxacillin- and methicillin-resistant Staphylococcus aureus isolate Sa-OXA-R2 after 18 to 24 hrs by alamar blue assay; assay type: functional; in short: as §3
Escherichia coli = experiment: Antimicrobial activity against Escherichia coli ATCC […] after 18 to 24 hrs by alamar blue assay; assay type: functional; conditions: Escherichia coli; read-out: MIC; in short: as §2
Bacillus subtilis = experiment: Antimicrobial activity against Bacillus subtilis ATCC 23857 after 18 to 24 hrs by alamar blue assay; assay type: functional; in short: as §2
[9] = Inhibition of transglycosylase assessed as inhibition of NBD- labelled lipid II polymerization; in short: as §1

Row | Structure (SMILES) | inhibition [1] [%] | inhibition [2] [%] | MIC [3] [µg/mL] | MIC (Staphylococcus aureus [4]) [µg/mL] | MIC (Acinetobacter baumannii) [µg/mL] | MIC [5] [µg/mL] | MIC (Serratia marcescens) [µg/mL] | MIC (Staphylococcus aureus [6]) [µg/mL] | MIC (Pseudomonas aeruginosa) [µg/mL] | MIC (Staphylococcus aureus [7]) [µg/mL] | MIC (Staphylococcus aureus [8]) [µg/mL] | MIC (Escherichia coli) [µg/mL] | MIC (Bacillus subtilis) [µg/mL] | IC90 [9] [µM]
1 | Cc1ccc(-c2cc(C(=O)Oc3cccc(C)c3)no2)cc1 | 0 | 96 | – | – | – | – | – | – | – | – | – | – | – | –
2 | Cc1c(CCC(=O)O)c(=O)oc2c(C)c3occ(-c4ccc(Cl)cc4)c3cc12 | 0 | 97 | > 256 | 2.5 (≈ 6.3 µM) | > 256 | 1 (≈ 2.52 µM) | > 256 | 2.5 (≈ 6.3 µM) | > 256 | 1.25 (≈ 3.15 µM) | 2.5 (≈ 6.3 µM) | > 256 | > 64 | –
3 | O=C(Nc1cccc2cccnc12)c1ccc([N+](=O)[O-])o1 | 0 | 90 | 32 (≈ 113 µM) | 2 (≈ 7.06 µM) | 12 (≈ 42.4 µM) | 0.5 (≈ 1.77 µM) | 32 (≈ 113 µM) | 2 (≈ 7.06 µM) | 128 (≈ 452 µM) | 2 (≈ 7.06 µM) | 2 (≈ 7.06 µM) | 256 (≈ 904 µM) | 0.06 (≈ 0.212 µM) | –
4 | O=C(Nc1ccc(Cl)c(Cl)c1)c1ccc([N+](=O)[O-])o1 | 0 | 96 | 32 (≈ 106 µM) | 4 (≈ 13.3 µM) | 12 (≈ 39.9 µM) | 0.5 (≈ 1.66 µM) | 32 (≈ 106 µM) | 2 (≈ 6.64 µM) | 128 (≈ 425 µM) | 2 (≈ 6.64 µM) | > 4 | 256 (≈ 850 µM) | 0.06 (≈ 0.199 µM) | –
5 | CN1C(=O)c2ccccc2Sc2ccc(NC(=O)c3ccc([N+](=O)[O-])o3)cc21 | 0 | 91 | 32 (≈ 80.9 µM) | 0.5 (≈ 1.26 µM) | 12 (≈ 30.3 µM) | 0.5 (≈ 1.26 µM) | 32 (≈ 80.9 µM) | 2 (≈ 5.06 µM) | 128 (≈ 324 µM) | 1 (≈ 2.53 µM) | 2 (≈ 5.06 µM) | 256 (≈ 647 µM) | 0.06 (≈ 0.152 µM) | –
6 | CCN(CC)c1cc(C)c2cc(NC(=O)c3ccc([N+](=O)[O-])o3)ccc2n1 | 0 | 90 | 32 (≈ 86.9 µM) | > 4 | 12 (≈ 32.6 µM) | 0.5 (≈ 1.36 µM) | 32 (≈ 86.9 µM) | 2 (≈ 5.43 µM) | 128 (≈ 347 µM) | > 4 | > 4 | 256 (≈ 695 µM) | 0.06 (≈ 0.163 µM) | –
7 | O=C(Nc1ccc(Cl)c(Cl)c1)c1cc(Cl)cc(Cl)c1O [3,3',4',5-TETRACHLOROSALICYLANILIDE] | 0 | 90 | 16 (≈ 45.6 µM) | 1 (≈ 2.85 µM) | 16 (≈ 45.6 µM) | 0.5 (≈ 1.42 µM) | 16 (≈ 45.6 µM) | 0.25 (≈ 0.712 µM) | 16 (≈ 45.6 µM) | 1 (≈ 2.85 µM) | 1 (≈ 2.85 µM) | 8 (≈ 22.8 µM) | < 0.03 | –
8 | C(=C\c1nc([P+](c2ccccc2)(c2ccccc2)c2ccccc2)c(N2CCCCCC2)o1)/c1ccccc1 | 0 | 97 | – | – | – | – | – | – | – | – | – | – | – | –
9 | Cc1ccc(OC(=O)c2cc(-c3ccc(C)c(C)c3)on2)c(C)c1 | 0 | 95 | – | – | – | – | – | – | – | – | – | – | – | –
10 | Cc1ccc(Nc2nc3nonc3nc2Nc2cccc(C(F)(F)F)c2)cc1Cl | 0 | 90 | – | – | – | – | – | – | – | – | – | – | – | –
11 | O=C(Nc1ccc(Oc2ccc(Cl)c3cccnc23)c(Br)c1)c1cc(Br)cc(Br)c1O | – | – | 16 (≈ 25.5 µM) | ≤ 0.03 | 16 (≈ 25.5 µM) | 0.5 (≈ 0.797 µM) | 16 (≈ 25.5 µM) | 32 (≈ 51 µM) | 16 (≈ 25.5 µM) | 16 (≈ 25.5 µM) | ≤ 0.03 | 8 (≈ 12.7 µM) | < 0.03 | 50
12 | Cc1ccc(C)c(C(=O)c2cc(NC(=O)c3cc(Br)cc(Br)c3O)ccc2Oc2ccc(Cl)cc2)c1 | – | – | 16 (≈ 25.4 µM) | ≤ 0.03 | 16 (≈ 25.4 µM) | 0.5 (≈ 0.794 µM) | 16 (≈ 25.4 µM) | 8 (≈ 12.7 µM) | 16 (≈ 25.4 µM) | 32 (≈ 50.8 µM) | ≤ 0.03 | 8 (≈ 12.7 µM) | < 0.03 | > 100
